Source: ChEMBL document CHEMBL1130338, “(E)- and (Z)-7-arylidenenaltrexones: synthesis and opioid receptor radioligand displacement assays” (J Med Chem, 1997)

How the values were obtained:
[1] = target: Opioid receptors; mu & delta (UniProt P41143+P35372); experiment: Selectivity ratio measured in terms of delta opioid receptor to the mu opioid receptor; type: protein assay; details: Cavia porcellus
[2] = target: Mu-type opioid receptor (Cavia porcellus, UniProt P97266); experiment: Binding affinity was determined in a crude membrane preparation from guinea pig brain by displacement of [3H]DAMGO from Opioid receptor mu 1; type: cell membranes
Summary of the method: (§1)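 Guinea pig brain (less cerebellum) homogenized in 0.05 M Tris pH 7.4, pelleted at 25000g (4 °C, 20 min), stored in 0.32 M sucrose at –70 °C. Diluted 1:60, giving 0.8–1.5 mg protein/mL. Radioligands at 1.0 nM ([3H]DAMGO μ, [3H]DPDPE δ, [3H]U69,593 κ). Test ligand in duplicate at nine concentrations, 1.0–1000 nM. Nonspecific binding with 10 μM naloxone. Incubated 60 min at 25 °C, then filtered and counted. Ki from IC50 via Cheng–Prusoff using KD measured in this homogenate.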

[3] = target: Kappa-type opioid receptor (Cavia porcellus, UniProt P41144); experiment: Binding affinity was determined in a crude membrane preparation from guinea pig brain by displacement of [3H]U-69593 from Opioid receptor kappa 1; type: cell membranes; summary of the method: as §1
Kappa-type opioid receptor, sequence (P41144 whole entry): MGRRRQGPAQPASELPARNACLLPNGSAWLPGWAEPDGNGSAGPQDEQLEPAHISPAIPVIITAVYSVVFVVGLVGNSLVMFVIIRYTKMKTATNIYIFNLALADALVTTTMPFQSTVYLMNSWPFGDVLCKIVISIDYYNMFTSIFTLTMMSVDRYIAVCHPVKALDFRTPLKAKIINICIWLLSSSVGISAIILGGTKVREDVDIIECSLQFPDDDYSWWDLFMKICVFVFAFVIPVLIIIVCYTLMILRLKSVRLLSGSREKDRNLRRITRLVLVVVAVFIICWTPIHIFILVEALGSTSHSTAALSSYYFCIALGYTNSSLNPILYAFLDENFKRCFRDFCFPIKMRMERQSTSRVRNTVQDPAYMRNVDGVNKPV

Opioid receptors; mu & delta, sequence (P35372 whole entry, looked up): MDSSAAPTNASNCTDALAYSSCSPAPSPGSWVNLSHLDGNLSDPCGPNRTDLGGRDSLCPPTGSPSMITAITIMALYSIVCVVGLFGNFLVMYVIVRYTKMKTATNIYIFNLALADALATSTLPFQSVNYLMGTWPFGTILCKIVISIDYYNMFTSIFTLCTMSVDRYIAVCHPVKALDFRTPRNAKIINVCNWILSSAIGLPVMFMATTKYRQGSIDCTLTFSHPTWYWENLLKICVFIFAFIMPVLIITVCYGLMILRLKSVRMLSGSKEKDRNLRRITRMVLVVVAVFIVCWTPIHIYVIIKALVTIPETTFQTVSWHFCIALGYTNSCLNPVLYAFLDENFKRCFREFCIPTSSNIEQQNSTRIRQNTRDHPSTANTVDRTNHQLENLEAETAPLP
Opioid receptors; mu & delta, sequence (P41143 whole entry, looked up): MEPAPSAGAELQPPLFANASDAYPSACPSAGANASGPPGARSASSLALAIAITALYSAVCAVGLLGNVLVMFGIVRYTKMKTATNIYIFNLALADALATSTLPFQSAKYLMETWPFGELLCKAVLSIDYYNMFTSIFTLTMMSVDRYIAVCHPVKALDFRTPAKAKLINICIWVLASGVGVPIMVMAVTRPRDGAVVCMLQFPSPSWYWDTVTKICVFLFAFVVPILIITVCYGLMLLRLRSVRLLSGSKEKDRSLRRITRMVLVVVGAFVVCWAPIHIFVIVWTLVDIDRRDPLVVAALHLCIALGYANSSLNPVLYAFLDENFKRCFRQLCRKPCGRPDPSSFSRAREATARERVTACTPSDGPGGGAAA
Mu-type opioid receptor, sequence (P97266 whole entry): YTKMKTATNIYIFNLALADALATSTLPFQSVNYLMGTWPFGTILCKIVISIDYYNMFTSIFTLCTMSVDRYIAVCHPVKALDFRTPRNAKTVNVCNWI

| Compound | Selectivity ratio [1] | Ki [2] | Ki [3] |
| --- | --- | --- | --- |
| O=C1/C(=C/c2cccc3ccccc23)C[C@@]2(O)[C@H]3Cc4ccc(O)c5c4C2(CCN3CC2CC2)[C@H]1O5 | 7.5 | 0.036 µM | 0.12 µM |
| O=C1/C(=C\c2cccc3ccccc23)C[C@@]2(O)[C@H]3Cc4ccc(O)c5c4C2(CCN3CC2CC2)[C@H]1O5 | 15 | 0.011 µM | 0.037 µM |
| O=C1/C(=C/c2c3ccccc3cc3ccccc23)C[C@@]2(O)[C@H]3Cc4ccc(O)c5c4C2(CCN3CC2CC2)[C@H]1O5 | 6.4 | 0.11 µM | 0.17 µM |
| O=C1/C(=C/c2ccc(-c3ccccc3)cc2)C[C@@]2(O)[C@H]3Cc4ccc(O)c5c4C2(CCN3CC2CC2)[C@H]1O5 | 0.6 | 0.05 µM | 0.19 µM |
| O=C1/C(=C/c2ccc3ccccc3c2)C[C@@]2(O)[C@H]3Cc4ccc(O)c5c4C2(CCN3CC2CC2)[C@H]1O5 | 0.6 | 0.023 µM | 0.074 µM |
| O=C1/C(=C/c2ccccc2)C[C@@]2(O)[C@H]3Cc4ccc(O)c5c4[C@@]2(CCN3CC2CC2)[C@H]1O5 [BNTX] | 4 | 0.026 µM | 0.048 µM |
| O=C1/C(=C\c2c3ccccc3cc3ccccc23)C[C@@]2(O)[C@H]3Cc4ccc(O)c5c4C2(CCN3CC2CC2)[C@H]1O5 | 14 | 0.034 µM | 0.1 µM |
| O=C1/C(=C\c2ccccc2)C[C@@]2(O)[C@H]3Cc4ccc(O)c5c4[C@@]2(CCN3CC2CC2)[C@H]1O5 | 8.6 | 0.033 µM | 0.034 µM |
| O=C1/C(=C\c2ccc(-c3ccccc3)cc2)C[C@@]2(O)[C@H]3Cc4ccc(O)c5c4C2(CCN3CC2CC2)[C@H]1O5 | 4.2 | 0.21 µM | 0.4 µM |
| CC(C)CN1CCC23c4c5ccc(O)c4O[C@H]2C(=O)/C(=C\c2ccc4ccccc4c2)C[C@@]3(O)[C@H]1C5 | 3 | – | – |
